Compound activity from PubChem BioAssay.
VIM-2 inhibitor: inhibitors of Pseudomonas aeruginosa VIM-2 metallo-beta-lactamase | inhibition, % at 5.6 µM | purified VIM-2, nitrocefin hydrolysis, epi-absorbance fluorescence | 290,000 tested, 0.89% active;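 active means inhibition above the mean of all tested compounds plus 3 SD, cutoff set per screening run, cut at about 7.5% in these data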;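 further: red hydrolysis product quenches plate fluorescence so inhibitors raise well fluorescence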
PDI inh: inhibitors of human protein disulfide isomerase; P07237; PDI insulin aggregation turbidity, A650, 90 min; inhibition, % at 10 µM; 350,000 tested, 0.052% active; AID 588391;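 active means mean inhibition across replicates of 30% or more, whatever share of single replicates reach that level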
IMP-1 inhibitor: inhibitors of Pseudomonas aeruginosa IMP-1 metallo-beta-lactamase; purified IMP-1, nitrocefin hydrolysis, epi-absorbance fluorescence; inhibition, % at 5.6 µM; 290,000 tested, 0.45% active;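 active means inhibition above the mean plus 3 SD of all compounds in the same screening run, cut at about 4.5% in these data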
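System: Purified IMP-1 | Read-out basis: Percent enzyme inhibition | Controls: IMP-1 with DMSO as 0%, enzyme-free DMSO as 100% | Replicates: One well per compound | Doses: 5.6 µM nominal single concentration | Detection: Epi-absorbance fluorescence, 480 nm excitation, 530 nm emission | Incubation: 25 °C, 15 min preincubation, 25 min reaction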
PvdQ acylase: blocks Pseudomonas aeruginosa PvdQ acylase activity; 340,000 tested, 0.063% active; inhibition, % at 10 µM; purified PvdQ acylase, fluorescence plate reader; in the data active means inhibition above about 30%, passing the limit was not always enough
PglD inh: PglD (C. jejuni) enzyme inhibition. inhibition, % at 12.5 µM. purified PglD enzyme, DTNB colorimetric CoA detection. 360,000 tested, 0.098% active; in the data active means inhibition above about 16%, passing the limit was not always enough
ERp5 inh: blocks human ERp5 reductase activity on insulin | ERp5 insulin aggregation, absorbance 650 nm, 90 min | inhibition, % at 9.99 µM | 350,000 tested, 0.05% active | AID 651711;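 active means mean replicate inhibition above about 25%, with every replicate also reaching it, limit read from the data, passing the limit was not always enough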
Target sequence (Q15084 whole entry, looked up): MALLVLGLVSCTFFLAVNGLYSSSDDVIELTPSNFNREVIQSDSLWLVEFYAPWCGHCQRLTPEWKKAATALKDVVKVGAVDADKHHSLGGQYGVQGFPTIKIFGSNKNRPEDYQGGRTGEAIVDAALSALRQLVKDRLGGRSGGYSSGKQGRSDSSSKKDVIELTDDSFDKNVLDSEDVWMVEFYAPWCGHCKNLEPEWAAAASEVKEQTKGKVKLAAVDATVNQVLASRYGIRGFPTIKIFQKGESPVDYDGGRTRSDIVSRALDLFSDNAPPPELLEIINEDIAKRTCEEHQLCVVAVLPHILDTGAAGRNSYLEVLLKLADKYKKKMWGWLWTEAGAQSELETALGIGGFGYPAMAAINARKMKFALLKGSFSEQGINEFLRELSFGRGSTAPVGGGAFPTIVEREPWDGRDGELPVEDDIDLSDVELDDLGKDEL
Numbers stand for hits; - = inactive; . = not tested or not shown. A selection: hits, their analogues and other compounds. The true share with any hit is near 1%.

SMILES | VIM-2 inhibitor | PDI inh | IMP-1 inhibitor | PvdQ acylase | PglD inh | ERp5 inh
CN(/N=C/c1cc(Br)cc(Br)c1O)c1ccccc1 | - | - | 8.3 | - | - | -
CO[C@H]1CN(C)C(=O)c2cc(NS(=O)(=O)CC(F)(F)F)ccc2OC[C@@H](C)N(Cc2ccccn2)C[C@H]1C | . | . | . | . | - | -
COc1cc(OC)cc(C(=O)c2c(C)c(C#N)c3ccccn23)c1 | 7.8 | - | - | - | - | -
O=C(c1cc([N+](=O)[O-])ccc1N1CCOCC1)N1CCN(c2ccc([N+](=O)[O-])cc2)CC1 | . | 35.7 | . | - | - | -
CC=Cc1ccc2n(c1=O)C[C@H]1[C@H](CO)[C@@H](C(=O)NCCC)N(CC3CCCC3)[C@@H]21 (mixture of isomers) | . | . | . | . | - | -
Cc1nc(SCc2nc3ccccc3[nH]2)c2oc3ccc(Br)cc3c2n1 | . | - | . | - | - | -
C[C@H](CO)N1C[C@H](C)[C@@H](CN(C)C(=O)Nc2cccc(C(F)(F)F)c2)OCc2cnnn2CCCC1=O | . | . | . | . | - | -
C[C@@H]1CN([C@@H](C)CO)C(=O)c2cc(-c3cccnc3)cnc2O[C@H]1CN(C)C(=O)Nc1ccc(C(F)(F)F)cc1 | . | . | . | . | - | -
O=C(C[C@H]1CC[C@H]2[C@@H](COC[C@@H](O)CN2C(=O)Nc2ccc(F)cc2)O1)NC1Cc2ccccc2C1 | . | . | . | . | - | -
Cc1ccc(NC(=O)CS(=O)CC(=O)Nc2ccccc2-c2ccc(C)o2)cc1 (stereo unspecified) | 9.1 | - | - | - | - | -
O=C(Nc1ccc(Nc2ccncc2)cc1)c1ccc(Nc2ccnc3ccc([N+](=O)[O-])cc23)cc1 | 36 | - | 21 | - | - | -
N#CN(Cc1ccccc1)Cc1ccccc1 | - | - | - | 92 | - | -
O=C1C(NS(=O)(=O)c2ccc(Cl)cc2)=C(N2CCCCC2)C(=O)c2ccccc21 | 9.3 | - | - | - | . | -
O=C(Cn1nnc(-c2ccccc2F)n1)Nc1ccc(S(=O)(=O)NC2CCCC2)cc1 | - | - | 5.0 | - | - | .
CO[C@H]1CN(C)C(=O)c2ccc(NC(C)=O)cc2OC[C@H](C)N(C(=O)CN2CCOCC2)C[C@@H]1C | . | . | . | . | - | -
COc1ccc2c3c([nH]c2c1)[C@H](CO)N(C(=O)C1CCCC1)CC31CCN(Cc2nccs2)CC1 | . | . | . | . | . | -
CCOc1ccccc1-n1c(SCC(=O)N(CC)CC)nnc1-c1ccccn1 | - | - | 5.7 | - | - | .
CCS(=O)(=O)Nc1ccc2c(c1)C(=O)N(C)C[C@H](OC)[C@H](C)CN(C(=O)C1CC1)[C@H](C)CO2 | . | . | . | . | - | -
CNc1ccc(Br)cc(C(=O)/C=C/c2ccc3c(c2)OCO3)c1=O | - | - | 9.2 | - | - | .
C[C@H]1CN([C@@H](C)CO)C(=O)Cc2cc(NC(=O)CCCCCC(=O)Nc3ccccc3N)ccc2O[C@H]1CN(C)CC1CCCCC1 | . | . | . | . | - | -
Cc1cc(C)nc(N(C#N)Cc2ccccc2)n1 | - | - | - | 38 | - | .
Cc1noc(C)c1NC(=O)Nc1cccc2c1O[C@H](CN(C)C(=O)Nc1cccc3ccccc13)[C@@H](C)CN([C@H](C)CO)C2=O | . | . | . | . | 16 | -
COCC#Cc1ccc2c(c1)O[C@@H](CN(C)Cc1ccncc1)[C@H](C)CN([C@@H](C)CO)S2(=O)=O | . | . | . | . | - | -
CCOC(=O)C1CCCN(C(=O)c2cc(-c3ccco3)nc3ccccc23)C1 (stereo unspecified) | . | - | . | - | - | -
O=C1/C(=C\c2ccco2)SC(=S)N1C1CCS(=O)(=O)C1 (stereo unspecified) | - | - | 7.3 | . | - | -
SMILES | VIM-2 inhibitor | PDI inh | IMP-1 inhibitor | PvdQ acylase | PglD inh | ERp5 inh
CCCNC(=O)C[C@@H]1CC[C@H]2[C@H](COc3ccc(NC(=O)NCCC)cc3C(=O)N2C)O1 | . | . | . | . | . | -
CNc1ccc(Br)cc(C(=O)/C=C/c2ccc(OC)cc2)c1=O | - | - | - | - | . | .
O=C(Nc1ccccc1)N1CC(=O)N2[C@@H](CO)[C@H](c3ccc(C#CC4CC4)cc3)[C@@H]2C1 | . | . | . | . | . | -
Cn1c(SCC(=O)NC2CCCCC2)nnc1-c1ccccc1F | - | - | - | - | - | -
CCCNC(=O)N1CCC2(CC1)CN(C(=O)CC)[C@@H](CO)c1[nH]c3cc(OC)ccc3c12 | . | . | . | . | . | -
Cc1c(OCC(=O)N[C@@H](Cc2ccccc2)C(=O)O)ccc2c1oc(=O)c1ccccc12 | 12 | . | - | - | - | -
Cc1[nH]c2ccccc2c1C(=O)CSC(=S)N1CCN(C)CC1 | 12 | - | - | - | - | -
Cc1ccc2cc(CN(CCCN(C)C)C(=O)NCc3ccccc3)c(=O)[nH]c2c1C | 7.8 | - | - | - | - | .
CN(C)S(=O)(=O)c1cccc(NC(=S)N/N=C/c2ccc(O)c(O)c2O)c1 | - | - | - | - | - | -
Nc1ccc2nc(-c3ccc(-c4nc5ccc(N)cc5[nH]4)cc3)[nH]c2c1 | - | . | - | . | . | -
COCCn1c(C)cc(C(=O)CSc2nncn2-c2ccccc2)c1C | - | - | 5.0 | - | - | .
COc1ccccc1C(c1nnnn1CCc1ccccc1)N1CCCCCC1 (stereo unspecified) | - | - | 24 | - | - | .
COc1ccc2c3c(n(C)c2c1)[C@@H](CO)N(C(=O)C1CCCC1)CC31CCN(C(=O)CN(C)C)CC1 | . | . | . | . | . | -
CCC1(C)Cc2c(sc3nc(SC)[nH]c(=S)c23)CO1 (stereo unspecified) | 8.1 | . | - | . | . | .
Cc1cc(C)n(-c2cccc(Cl)c2C#N)n1 | 8.7 | - | - | - | - | -
COc1ccc(-c2cn(CC[C@@H]3CC[C@H](NC(=O)Nc4ccc(F)cc4)[C@@H](CO)O3)nn2)cc1 | . | . | . | . | . | -
C[C@H](CO)N1C[C@H](C)[C@H](CN(C)Cc2ccc(C(=O)O)cc2)Oc2c(NC(=O)Nc3ccccc3)cccc2C1=O | . | . | . | . | - | -
O=C(c1ccccc1)N1CC[C@@H]2[C@H]1c1cc(C#CC3CCCCC3)ccc1N[C@@H]2CO | . | . | . | . | . | -
C[C@@H]1CN([C@H](C)CO)C(=O)c2cc(C#CCN(C)C)cnc2O[C@H]1CN(C)Cc1cccc(F)c1 | . | . | . | . | - | 57
Cc1cc(C)nc(N(C#N)CN2C(=O)c3ccccc3S2(=O)=O)n1 | - | - | 8.8 | - | - | .
O=c1c(=O)n(O)c2ccccc2n1O | - | - | 11 | - | - | .
C[C@H]1CNC(=O)C(=O)N1C[C@H](Cc1ccc(O)cc1)NC(=O)CC12CC3CC(CC(C3)C1)C2 | - | - | 8.4 | - | - | -
O=C(c1cccc([N+](=O)[O-])c1)c1ccc2[nH]c(=O)[nH]c2c1 | - | - | 29 | - | - | -
CCOc1ccc(OCCCN(C)C)cc1 | - | - | - | - | . | .
COc1cc(/C=N/NC2=NCCCCC2)ccc1O | - | - | - | - | - | -
